Measured values published in ChEMBL document CHEMBL4177600, “Identification of novel PI3K inhibitors through a scaffold hopping strategy” (Bioorg Med Chem Lett, 2017).

Key:
[1] = target: CYP2C19 (Homo sapiens, UniProt P33261); experiment: Inhibition of CYP2C19 (unknown origin) at 10 uM relative to control; assay type: ADME
Procedure, shortened: (§1)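 CYP1A2, 2C9, 2C19, 2D6 and 3A4 inhibition measured at 10 µM test compound in duplicate; percent inhibition reported.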

[2] = target: Hepatocyte growth factor receptor (Homo sapiens) (UniProt P08581); experiment: Inhibition of recombinant human N-terminal GST/His6-tagged MET (K956 to S1390 residues) expressed in Sf9 insect cells at 1 uM using TRK-C-derived peptide as substrate by filter binding method relative to control
Procedure, shortened: (§2)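 Single-point screen at 1 µM in a 24-kinase panel run externally; each value is the average of two independent data points. The detailed assay conditions are given only on the provider's site.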

[3] = target: CYP3A4 (Homo sapiens, UniProt P08684); experiment: Inhibition of CYP3A4 (unknown origin) at 10 uM relative to control; assay type: ADME; procedure, shortened: as §1
[4] = target: Ribosomal protein S6 kinase alpha-1 (Homo sapiens) (UniProt Q15418); experiment: Inhibition of RPS6KA1 (unknown origin) at 1 uM relative to control
Procedure, shortened: (§3)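 Kinase panel of 24 enzymes, each tested at 1 µM; percent inhibition reported as the average of two independent data points.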

[5] = target: T1, 3-phosphoinositide-dependent protein kinase 1 (Homo sapiens) (UniProt O15530); experiment: Inhibition of recombinant human N-terminal His6-tagged PDK1 (M1 to M460 residues) expressed in Sf9 insect cells at 1 uM using LRRWSLG as substrate by filter binding method relative to control; procedure, shortened: as §2
T1 sequence (whole entry): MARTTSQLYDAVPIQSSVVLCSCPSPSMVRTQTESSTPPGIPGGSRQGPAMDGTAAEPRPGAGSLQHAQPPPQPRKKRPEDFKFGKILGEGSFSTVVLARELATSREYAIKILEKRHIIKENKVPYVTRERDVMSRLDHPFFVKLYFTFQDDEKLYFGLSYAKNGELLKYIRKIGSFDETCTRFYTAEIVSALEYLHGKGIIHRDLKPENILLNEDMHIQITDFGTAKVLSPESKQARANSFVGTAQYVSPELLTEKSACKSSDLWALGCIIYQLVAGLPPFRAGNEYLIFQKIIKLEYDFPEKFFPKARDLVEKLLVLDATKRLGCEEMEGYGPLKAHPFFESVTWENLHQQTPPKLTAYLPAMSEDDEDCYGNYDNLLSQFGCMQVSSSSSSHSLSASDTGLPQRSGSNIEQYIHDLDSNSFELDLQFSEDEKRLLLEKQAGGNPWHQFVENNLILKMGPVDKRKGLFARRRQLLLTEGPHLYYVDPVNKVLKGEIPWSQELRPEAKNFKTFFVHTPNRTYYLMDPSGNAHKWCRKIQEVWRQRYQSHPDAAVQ

[6] = target: Proto-oncogene tyrosine-protein kinase Src (Homo sapiens) (UniProt P12931); experiment: Inhibition of human SRC at 1 uM using poly(Glu,Tyr)4:1 as substrate by filter binding method relative to control; procedure, shortened: as §3
[7] = Inhibition of PI3K in serum-stimulated human U2OS cells assessed as decrease in AKT1 phosphorylation at S473 by C-ELISA; assay type: cell-based
Procedure, shortened: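 U2OS osteosarcoma cells grown in 0.1% FBS, then serum-stimulated; endogenous phospho-Akt1 (Ser473) quantified by cell ELISA with chemiluminescent substrate. EC50 from sigmoid dose-response fit; two independent experiments in duplicate.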

[8] = target: Fibroblast growth factor receptor 1 (Homo sapiens) (UniProt P11362); experiment: Inhibition of recombinant human N-terminal GST/His6-tagged FGFR1 (G400 to R820 residues) expressed in Sf9 insect cells at 1 uM using poly(Glu,Tyr)4:1 as substrate by filter binding method relative to control; procedure, shortened: as §3
[9] = Stability in human liver microsomes assessed as parent compound remaining at 0.5 uM after 30 mins by LC-MS/MS analysis; assay type: ADME, microsome; conditions: read-out: Stability
Procedure, shortened: (§4)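 Single time-point stability assay: 0.5 µM compound, 0.5 mg/ml human or mouse liver microsomes in 0.1 M potassium phosphate pH 7.4, with NADPH-regenerating system, 30 min at 37 °C with shaking. Reaction quenched with acetonitrile/0.1% formic acid and centrifuged; supernatant analysed by LC-MS/MS. Reported as percent remaining; duplicates.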

[10] = target: T2, Inhibitor of nuclear factor kappa-B kinase subunit beta (Homo sapiens) (UniProt O14920); experiment: Inhibition of recombinant human N-terminal GST/His6-tagged IKKbeta (M1 to S756 residues) expressed in baculovirus infected Sf9 cells at 1 uM using IKBa derived peptide as substrate by filter binding method relative to control; procedure, shortened: as §3
T2 sequence (whole entry): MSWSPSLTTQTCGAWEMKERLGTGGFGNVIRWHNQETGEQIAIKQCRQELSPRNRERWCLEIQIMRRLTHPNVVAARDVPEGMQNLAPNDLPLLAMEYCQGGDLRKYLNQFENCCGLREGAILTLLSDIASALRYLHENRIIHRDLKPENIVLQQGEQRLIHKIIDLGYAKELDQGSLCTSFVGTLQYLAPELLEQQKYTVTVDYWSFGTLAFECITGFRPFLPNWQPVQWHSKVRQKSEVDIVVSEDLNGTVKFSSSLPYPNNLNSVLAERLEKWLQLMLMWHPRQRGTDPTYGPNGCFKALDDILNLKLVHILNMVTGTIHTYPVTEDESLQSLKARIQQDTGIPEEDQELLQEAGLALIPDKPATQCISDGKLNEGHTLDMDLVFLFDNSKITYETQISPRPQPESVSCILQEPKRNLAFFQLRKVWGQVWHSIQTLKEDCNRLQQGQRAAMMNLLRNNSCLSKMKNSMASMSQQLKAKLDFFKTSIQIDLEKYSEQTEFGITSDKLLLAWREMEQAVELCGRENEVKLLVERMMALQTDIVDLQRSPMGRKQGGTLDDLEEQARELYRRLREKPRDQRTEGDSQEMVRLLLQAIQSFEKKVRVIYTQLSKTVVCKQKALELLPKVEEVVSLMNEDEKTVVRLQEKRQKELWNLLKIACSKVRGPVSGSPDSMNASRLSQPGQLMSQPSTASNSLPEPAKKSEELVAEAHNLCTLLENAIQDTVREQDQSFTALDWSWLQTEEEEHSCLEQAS

[11] = target: CDK8/Cyclin C (Homo sapiens) (UniProt P49336+P24863); experiment: Inhibition of recombinant human N-terminal GST/HIS6-tagged CDK8 (M1 to Y463 residues)/human N-terminal His6-tagged Cyclin C (M1 to S283 residues) expressed in Sf9 insect cells at 1 uM using RBER-IRStide as substrate by fliter binding assay relative to control; procedure, shortened: as §3
[12] = target: Voltage-gated inwardly rectifying potassium channel KCNH2 (Homo sapiens, UniProt Q12809); experiment: Inhibition of human ERG by Tracer Red dye based fluorescence polarization assay
Procedure, shortened: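 hERG binding measured with Predictor hERG kit per kit instructions, read by fluorescence polarization.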

[13] = Stability in mouse liver microsomes assessed as parent compound remaining at 0.5 uM after 30 mins by LC-MS/MS analysis; assay type: ADME, microsome; conditions: read-out: Stability; procedure, shortened: as §4

Ribosomal protein S6 kinase alpha-1 (Homo sapiens), sequence (Q15418 whole entry): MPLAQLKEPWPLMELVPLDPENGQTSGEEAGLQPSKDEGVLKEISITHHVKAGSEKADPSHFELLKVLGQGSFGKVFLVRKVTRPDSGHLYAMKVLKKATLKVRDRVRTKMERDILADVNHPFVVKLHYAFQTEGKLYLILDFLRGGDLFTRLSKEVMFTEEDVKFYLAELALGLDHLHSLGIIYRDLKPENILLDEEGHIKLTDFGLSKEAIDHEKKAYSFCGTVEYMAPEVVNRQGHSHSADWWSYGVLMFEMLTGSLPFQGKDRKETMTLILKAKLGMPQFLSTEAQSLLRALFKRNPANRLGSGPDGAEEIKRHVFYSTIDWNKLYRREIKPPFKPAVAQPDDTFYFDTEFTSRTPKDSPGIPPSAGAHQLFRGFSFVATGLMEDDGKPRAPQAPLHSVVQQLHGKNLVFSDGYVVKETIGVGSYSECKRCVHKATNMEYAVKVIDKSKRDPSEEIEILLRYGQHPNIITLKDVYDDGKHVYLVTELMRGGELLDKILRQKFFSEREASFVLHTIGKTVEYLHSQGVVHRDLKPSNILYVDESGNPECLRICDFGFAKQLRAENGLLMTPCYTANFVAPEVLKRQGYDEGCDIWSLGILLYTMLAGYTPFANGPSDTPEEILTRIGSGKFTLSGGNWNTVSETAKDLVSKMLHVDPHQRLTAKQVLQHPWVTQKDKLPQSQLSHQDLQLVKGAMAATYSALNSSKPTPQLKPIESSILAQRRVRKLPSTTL
CYP2C19, sequence (P33261 whole entry): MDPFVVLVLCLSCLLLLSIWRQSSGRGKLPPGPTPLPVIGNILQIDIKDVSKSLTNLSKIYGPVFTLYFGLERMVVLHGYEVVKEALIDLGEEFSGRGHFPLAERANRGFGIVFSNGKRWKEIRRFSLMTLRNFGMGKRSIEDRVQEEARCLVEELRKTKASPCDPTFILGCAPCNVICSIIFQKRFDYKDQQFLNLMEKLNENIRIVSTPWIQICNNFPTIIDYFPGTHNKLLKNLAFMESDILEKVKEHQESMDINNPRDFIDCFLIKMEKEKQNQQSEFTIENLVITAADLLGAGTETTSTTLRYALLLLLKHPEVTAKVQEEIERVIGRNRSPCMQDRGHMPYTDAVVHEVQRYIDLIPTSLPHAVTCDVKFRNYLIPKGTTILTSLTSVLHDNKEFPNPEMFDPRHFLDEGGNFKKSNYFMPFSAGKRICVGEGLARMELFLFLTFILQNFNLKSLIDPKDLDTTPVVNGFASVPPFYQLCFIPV
Voltage-gated inwardly rectifying potassium channel KCNH2, sequence (Q12809 whole entry): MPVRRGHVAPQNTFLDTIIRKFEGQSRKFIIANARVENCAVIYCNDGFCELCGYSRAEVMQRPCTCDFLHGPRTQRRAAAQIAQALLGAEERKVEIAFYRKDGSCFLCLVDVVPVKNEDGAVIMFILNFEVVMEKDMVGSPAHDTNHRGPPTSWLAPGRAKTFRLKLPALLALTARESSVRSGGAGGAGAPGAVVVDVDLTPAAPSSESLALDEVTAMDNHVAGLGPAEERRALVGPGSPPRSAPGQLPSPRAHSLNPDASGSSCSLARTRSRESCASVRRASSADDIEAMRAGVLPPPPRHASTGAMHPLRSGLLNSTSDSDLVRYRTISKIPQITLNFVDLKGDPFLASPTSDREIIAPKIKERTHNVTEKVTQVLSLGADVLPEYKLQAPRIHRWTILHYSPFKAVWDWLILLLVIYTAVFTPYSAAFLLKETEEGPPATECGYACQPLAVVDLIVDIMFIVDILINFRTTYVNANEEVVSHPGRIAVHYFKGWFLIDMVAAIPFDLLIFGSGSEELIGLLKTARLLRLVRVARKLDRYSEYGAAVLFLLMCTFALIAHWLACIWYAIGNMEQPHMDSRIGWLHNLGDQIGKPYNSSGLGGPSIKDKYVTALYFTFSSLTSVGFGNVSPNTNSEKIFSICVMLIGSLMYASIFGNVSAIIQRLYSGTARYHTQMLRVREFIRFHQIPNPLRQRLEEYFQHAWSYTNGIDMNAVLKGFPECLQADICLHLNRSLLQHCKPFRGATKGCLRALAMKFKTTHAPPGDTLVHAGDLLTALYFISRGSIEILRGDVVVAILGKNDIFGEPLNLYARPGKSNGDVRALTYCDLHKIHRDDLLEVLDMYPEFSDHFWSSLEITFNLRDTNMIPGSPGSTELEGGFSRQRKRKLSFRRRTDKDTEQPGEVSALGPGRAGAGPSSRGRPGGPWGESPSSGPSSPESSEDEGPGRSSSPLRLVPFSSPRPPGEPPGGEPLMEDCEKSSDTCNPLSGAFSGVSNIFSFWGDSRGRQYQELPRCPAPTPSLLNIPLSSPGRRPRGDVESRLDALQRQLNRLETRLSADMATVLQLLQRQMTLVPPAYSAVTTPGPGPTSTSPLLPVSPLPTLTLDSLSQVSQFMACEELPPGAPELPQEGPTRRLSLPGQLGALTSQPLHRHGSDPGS
Fibroblast growth factor receptor 1 (Homo sapiens), sequence (P11362 22-822 limits assumed): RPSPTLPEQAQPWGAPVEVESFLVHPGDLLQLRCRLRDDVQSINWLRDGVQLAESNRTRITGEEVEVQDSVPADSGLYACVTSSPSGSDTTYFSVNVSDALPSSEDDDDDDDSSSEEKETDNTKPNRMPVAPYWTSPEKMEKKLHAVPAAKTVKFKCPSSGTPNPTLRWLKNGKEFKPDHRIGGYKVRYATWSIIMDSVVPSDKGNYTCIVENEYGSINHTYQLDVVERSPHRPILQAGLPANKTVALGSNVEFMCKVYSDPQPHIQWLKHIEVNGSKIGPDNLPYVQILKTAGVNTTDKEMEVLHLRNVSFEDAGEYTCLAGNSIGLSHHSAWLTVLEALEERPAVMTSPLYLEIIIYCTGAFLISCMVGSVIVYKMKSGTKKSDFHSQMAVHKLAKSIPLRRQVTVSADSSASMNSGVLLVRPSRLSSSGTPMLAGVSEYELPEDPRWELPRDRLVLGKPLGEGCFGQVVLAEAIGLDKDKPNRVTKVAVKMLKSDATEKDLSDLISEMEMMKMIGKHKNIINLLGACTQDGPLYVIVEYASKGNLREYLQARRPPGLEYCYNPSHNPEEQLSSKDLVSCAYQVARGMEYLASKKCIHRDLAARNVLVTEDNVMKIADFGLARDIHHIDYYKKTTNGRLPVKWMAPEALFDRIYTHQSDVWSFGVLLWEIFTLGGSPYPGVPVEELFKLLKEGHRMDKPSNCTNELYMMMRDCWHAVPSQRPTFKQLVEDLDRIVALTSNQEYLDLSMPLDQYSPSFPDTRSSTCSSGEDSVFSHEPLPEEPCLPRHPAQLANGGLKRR
Proto-oncogene tyrosine-protein kinase Src (Homo sapiens), sequence (P12931 2-536 limits assumed): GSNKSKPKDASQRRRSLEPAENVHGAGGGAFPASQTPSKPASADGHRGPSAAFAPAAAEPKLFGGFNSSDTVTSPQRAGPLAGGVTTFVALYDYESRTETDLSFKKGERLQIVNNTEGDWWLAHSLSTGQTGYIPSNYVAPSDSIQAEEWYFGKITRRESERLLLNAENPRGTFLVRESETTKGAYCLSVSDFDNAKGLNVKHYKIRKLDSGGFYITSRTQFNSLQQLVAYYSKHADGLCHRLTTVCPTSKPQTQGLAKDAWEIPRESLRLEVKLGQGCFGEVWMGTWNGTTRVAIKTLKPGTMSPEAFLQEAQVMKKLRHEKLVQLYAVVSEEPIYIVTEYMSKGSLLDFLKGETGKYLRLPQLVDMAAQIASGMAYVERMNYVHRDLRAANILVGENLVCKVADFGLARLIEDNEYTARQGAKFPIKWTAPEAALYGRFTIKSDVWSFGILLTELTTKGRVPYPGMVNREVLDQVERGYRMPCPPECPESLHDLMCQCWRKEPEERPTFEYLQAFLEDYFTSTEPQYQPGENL
CYP3A4, sequence (P08684 whole entry): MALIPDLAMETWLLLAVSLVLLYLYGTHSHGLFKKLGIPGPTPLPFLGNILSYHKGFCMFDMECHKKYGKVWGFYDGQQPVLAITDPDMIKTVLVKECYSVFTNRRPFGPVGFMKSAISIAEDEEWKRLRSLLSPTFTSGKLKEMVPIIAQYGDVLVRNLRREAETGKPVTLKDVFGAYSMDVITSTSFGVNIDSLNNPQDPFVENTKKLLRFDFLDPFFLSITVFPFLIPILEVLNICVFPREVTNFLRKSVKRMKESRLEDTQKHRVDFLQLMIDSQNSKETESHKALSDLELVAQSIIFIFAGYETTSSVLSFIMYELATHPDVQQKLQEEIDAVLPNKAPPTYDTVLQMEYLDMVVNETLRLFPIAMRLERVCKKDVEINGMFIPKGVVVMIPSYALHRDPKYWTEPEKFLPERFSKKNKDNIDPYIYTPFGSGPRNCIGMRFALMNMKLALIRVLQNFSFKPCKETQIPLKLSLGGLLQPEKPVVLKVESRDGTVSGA

Row | inhibition at 10 µM [1] | inhibition [2] | inhibition at 10 µM [3] | inhibition [4] | inhibition [5] | inhibition [6] | EC50 [7] | inhibition [8] | remaining at 0.5 h, 0.5 µM [9] | inhibition [10] | inhibition [11] | remaining at 0.5 h, 0.5 µM [13] | SMILES | IC50 [12]
1 | < 25% | < 25% | < 25% | < 25% | < 25% | < 25% | 68.6 nM | < 25% | 97% | < 25% | < 25% | 96% | CS(=O)(=O)N1CCN(Cc2nc3c(N4CCOCC4)nc(-c4cnc(N)nc4)c(Cl)n3n2)CC1 | > 30000 nM
2 | < 25% | < 25% | < 25% | < 25% | < 25% | < 25% | 52.8 nM | < 25% | 95% | < 25% | < 25% | 100% | CS(=O)(=O)N1CCN(Cc2cn3nc(-c4cnc(N)nc4)nc(N4CCOCC4)c3n2)CC1 | > 30000 nM
3 | < 25% | < 25% | < 25% | < 25% | < 25% | < 25% | 87.2 nM | < 25% | 99% | < 25% | < 25% | 100% | CS(=O)(=O)N1CCN(Cc2nc3c(N4CCOCC4)nc(-c4cnc(N)nc4)cn3n2)CC1 | > 30000 nM
4 | < 25% | < 25% | < 25% | < 25% | < 25% | < 25% | 30.5 nM | < 25% | 97% | < 25% | < 25% | 100% | CS(=O)(=O)N1CCN(Cc2cc3c(N4CCOCC4)nc(-c4cnc(N)nc4)cn3n2)CC1 | > 30000 nM
